Source: ChEMBL document CHEMBL5058577, “EUbOPEN Chemogenomics Library 2 (Multiplex)” (2022)

Test system: U2OS
Assay: Multiplex assay against U2OS
Assay type: toxicity, cell-based
Settings: human
How it was run: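 Compound was added to live cells that had been stained at seeding with Hoechst33342, BioTracker Green Microtubule Cytoskeleton Dye, MitoTracker Red and Annexin V Alexa Fluor 680, and imaging followed on a CQ1 microscope at 37°C and 5% CO2. CellPathfinder machine-learning gating divided cells into Hoechst high-intensity objects or normal cells, normal cells into healthy, pyknosed or fragmented nuclei, and pyknosed cells into mitotic or apoptotic. Tubulin, mitochondrial-mass and membrane-permeability phenotypes are per cents of healthy-nucleus cells.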

[1] = 12 h, 1 µM, compound concentration 1 uM, replicate 1
[2] = 12 h, 1 µM, compound concentration 1 uM, replicate 2
[3] = 12 h, 10 µM, compound concentration 10 uM, replicate 1
[4] = 12 h, 10 µM, compound concentration 10 uM, replicate 2
[5] = 24 h, 1 µM, compound concentration 1 uM, replicate 1
[6] = 24 h, 1 µM, compound concentration 1 uM, replicate 2
[7] = 24 h, 10 µM, compound concentration 10 uM, replicate 1
[8] = 24 h, 10 µM, compound concentration 10 uM, replicate 2
[9] = 48 h, 1 µM, compound concentration 1 uM, replicate 1
[10] = 48 h, 1 µM, compound concentration 1 uM, replicate 2
[11] = 48 h, 10 µM, compound concentration 10 uM, replicate 1
[12] = 48 h, 10 µM, compound concentration 10 uM, replicate 2

COc1ccc2c(c1)C(C(=O)N(Cc1ccc(N(C)C)cc1)c1ccc(C(C)C)cc1)CCC2.Cl (configuration not stated)
Population Apoptotic (%) [1]: 70% | Population Fragmented Nuclei (%) [1]: 36% | Population Healthy Nuclei (%) [1]: 54% | Population Hoechst High Intensity Objects (%) [1]: 4% | Population Membrane Permeable-Phenotype (%) [1]: 8% | Population Mitochondria Different-Phenotype (%) [1]: 5% | Population Mitotic Cells (%) [1]: 29% | Population Normal (%) [1]: 95% | Population Pyknosed Nuclei (%) [1]: 9% | Population Tubulin-Different-Phenotype (%) [1]: 4% | Total Cell Count [1]: 264 | Population Fragmented Nuclei (%) [2]: 17% | Population Healthy Nuclei (%) [2]: 73% | Population Hoechst High Intensity Objects (%) [2]: 3% | Population Membrane Permeable-Phenotype (%) [2]: 9% | Population Mitochondria Different-Phenotype (%) [2]: 3% | Population Mitotic Cells (%) [2]: 30% | Population Normal (%) [2]: 96% | Population Pyknosed Nuclei (%) [2]: 8% | Population Tubulin-Different-Phenotype (%) [2]: 2% | Total Cell Count [2]: 122 | Population Apoptotic (%) [3]: 38% | Population Fragmented Nuclei (%) [3]: 27% | Population Healthy Nuclei (%) [3]: 50% | Population Hoechst High Intensity Objects (%) [3]: 4% | Population Membrane Permeable-Phenotype (%) [3]: 73% | Population Mitochondria Different-Phenotype (%) [3]: 55% | Population Mitotic Cells (%) [3]: 61% | Population Normal (%) [3]: 95% | Population Pyknosed Nuclei (%) [3]: 22% | Population Tubulin-Different-Phenotype (%) [3]: 80% | Total Cell Count [3]: 224 | Population Apoptotic (%) [4]: 60% | Population Fragmented Nuclei (%) [4]: 16% | Population Healthy Nuclei (%) [4]: 60% | Population Membrane Permeable-Phenotype (%) [4]: 43% | Population Mitochondria Different-Phenotype (%) [4]: 73% | Population Mitotic Cells (%) [4]: 40% | Population Pyknosed Nuclei (%) [4]: 23% | Population Tubulin-Different-Phenotype (%) [4]: 58% | Total Cell Count [4]: 113 | Population Apoptotic (%) [5]: 75% | Population Fragmented Nuclei (%) [5]: 27% | Population Healthy Nuclei (%) [5]: 61% | Population Hoechst High Intensity Objects (%) [5]: 4% | Population Membrane Permeable-Phenotype (%) [5]: 5% | Population Mitochondria Different-Phenotype (%) [5]: 4% | Population Mitotic Cells (%) [5]: 24% | Population Normal (%) [5]: 95% | Population Pyknosed Nuclei (%) [5]: 11% | Population Tubulin-Different-Phenotype (%) [5]: 4% | Total Cell Count [5]: 273 | Population Apoptotic (%) [6]: 100% | Population Fragmented Nuclei (%) [6]: 18% | Population Healthy Nuclei (%) [6]: 73% | Population Hoechst High Intensity Objects (%) [6]: 2% | Population Mitochondria Different-Phenotype (%) [6]: 1% | Population Mitotic Cells (%) [6]: 0% | Population Normal (%) [6]: 97% | Population Pyknosed Nuclei (%) [6]: 7% | Population Tubulin-Different-Phenotype (%) [6]: 2% | Total Cell Count [6]: 146 | Population Apoptotic (%) [7]: 71% | Population Fragmented Nuclei (%) [7]: 25% | Population Healthy Nuclei (%) [7]: 50% | Population Hoechst High Intensity Objects (%) [7]: 2% | Population Membrane Permeable-Phenotype (%) [7]: 54% | Population Mitochondria Different-Phenotype (%) [7]: 42% | Population Mitotic Cells (%) [7]: 28% | Population Normal (%) [7]: 97% | Population Pyknosed Nuclei (%) [7]: 24% | Population Tubulin-Different-Phenotype (%) [7]: 49% | Total Cell Count [7]: 224 | Population Apoptotic (%) [8]: 86% | Population Fragmented Nuclei (%) [8]: 20% | Population Healthy Nuclei (%) [8]: 57% | Population Hoechst High Intensity Objects (%) [8]: 9% | Population Membrane Permeable-Phenotype (%) [8]: 45% | Population Mitochondria Different-Phenotype (%) [8]: 53% | Population Mitotic Cells (%) [8]: 13% | Population Normal (%) [8]: 90% | Population Pyknosed Nuclei (%) [8]: 22% | Population Tubulin-Different-Phenotype (%) [8]: 48% | Total Cell Count [8]: 115 | Population Apoptotic (%) [9]: 80% | Population Fragmented Nuclei (%) [9]: 21% | Population Healthy Nuclei (%) [9]: 65% | Population Hoechst High Intensity Objects (%) [9]: 2% | Population Membrane Permeable-Phenotype (%) [9]: 10% | Population Mitochondria Different-Phenotype (%) [9]: 5% | Population Mitotic Cells (%) [9]: 20% | Population Normal (%) [9]: 97% | Population Pyknosed Nuclei (%) [9]: 13% | Population Tubulin-Different-Phenotype (%) [9]: 3% | Total Cell Count [9]: 369 | Population Apoptotic (%) [10]: 93% | Population Fragmented Nuclei (%) [10]: 17% | Population Healthy Nuclei (%) [10]: 73% | Population Hoechst High Intensity Objects (%) [10]: 3% | Population Membrane Permeable-Phenotype (%) [10]: 6% | Population Mitochondria Different-Phenotype (%) [10]: 4% | Population Mitotic Cells (%) [10]: 6% | Population Normal (%) [10]: 96% | Population Pyknosed Nuclei (%) [10]: 8% | Population Tubulin-Different-Phenotype (%) [10]: 2% | Total Cell Count [10]: 203 | Population Apoptotic (%) [11]: 73% | Population Fragmented Nuclei (%) [11]: 21% | Population Healthy Nuclei (%) [11]: 47% | Population Hoechst High Intensity Objects (%) [11]: 3% | Population Membrane Permeable-Phenotype (%) [11]: 43% | Population Mitochondria Different-Phenotype (%) [11]: 26% | Population Mitotic Cells (%) [11]: 26% | Population Normal (%) [11]: 96% | Population Pyknosed Nuclei (%) [11]: 30% | Population Tubulin-Different-Phenotype (%) [11]: 31% | Total Cell Count [11]: 265 | Population Apoptotic (%) [12]: 92% | Population Fragmented Nuclei (%) [12]: 26% | Population Healthy Nuclei (%) [12]: 49% | Population Hoechst High Intensity Objects (%) [12]: 8% | Population Mitochondria Different-Phenotype (%) [12]: 36% | Population Mitotic Cells (%) [12]: 7% | Population Normal (%) [12]: 91% | Population Pyknosed Nuclei (%) [12]: 24% | Population Tubulin-Different-Phenotype (%) [12]: 42% | Total Cell Count [12]: 126
